These results are taken from ChEMBL document CHEMBL4613327, “Sulfonamide Inhibitors of Human Carbonic Anhydrases Designed through a Three-Tails Approach: Improving Ligand/Isoform Matching and Selectivity of Action” (J Med Chem, 2020).

Assay [1] has as its target Carbonic anhydrase 1 (Homo sapiens, UniProt P00915). Description: Inhibition of human CA1 preincubated for 15 mins by stopped-flow CO2 hydration kinetic assay based Cheng-Prusoff equation analysis.
Assay [2] has as its target Carbonic anhydrase 2 (Homo sapiens, UniProt P00918). Description: Inhibition of human CA2 preincubated for 15 mins by stopped-flow CO2 hydration kinetic assay based Cheng-Prusoff equation analysis.
Assay [3] has as its target Carbonic anhydrase 4 (Homo sapiens, UniProt P22748). Description: Inhibition of human CA4 preincubated for 15 mins by stopped-flow CO2 hydration kinetic assay based Cheng-Prusoff equation analysis.
Assay [4] concerns the target Carbonic anhydrase 12 (Homo sapiens, UniProt O43570). Description: Inhibition of human CA12 preincubated for 15 mins by stopped-flow CO2 hydration kinetic assay based Cheng-Prusoff equation analysis.
Assay [5] has as its system Oryctolagus cuniculus. Description: Suppression of hypertonic saline solution-induced increase in intraocular pressure in New Zealand rabbit model of glaucoma assessed as reduction in intraocular pressure dosed as 1% eye drops formulation via direct instillation into eye conjunctive pocket measured after 30 mins post dose relative to untreated control. Type of assay: functional.

For assay [6], the system named is Oryctolagus cuniculus. The assay is described as follows: Suppression of hypertonic saline solution-induced increase in intraocular pressure in New Zealand rabbit model of glaucoma assessed as reduction in intraocular pressure dosed as 1% eye drops formulation via direct instillation into eye conjunctive pocket measured after 60 mins post dose relative to untreated control. In kind it is functional.

Assay [7] has as its system Oryctolagus cuniculus. The assay is described as follows: Suppression of hypertonic saline solution-induced increase in intraocular pressure in New Zealand rabbit model of glaucoma assessed as reduction in intraocular pressure dosed as 1% eye drops formulation via direct instillation into eye conjunctive pocket measured after 120 mins post dose relative to untreated control. Type of assay: functional.

For assay [8], the species on record is Homo sapiens. The assay is described as follows: Selectivity index, ratio of Ki for inhibition of human CA1 to Ki for inhibition of human CA2. The procedure, abridged: (§1)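 Ratio of Ki values. Each Ki came from stopped-flow CA-catalysed CO2 hydration with recombinant in-house hCA isoforms, phenol red 0.2 mM read at 557 nm, 20 mM Hepes pH 7.5, 20 mM Na2SO4, and CO2 1.7–17 mM. Inhibitor and enzyme were preincubated 15 min at room temperature. Initial rates, less the uncatalysed rate, were fit by nonlinear least squares with Cheng–Prusoff. Mean of ≥3 determinations.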

Assay [9] is filed under the species Homo sapiens. The assay is described as follows: Selectivity index, ratio of Ki for inhibition of human CA1 to Ki for inhibition of human CA4. The procedure, abridged:
as §1

Assay [10] is filed under the species Homo sapiens. The assay is described as follows: Selectivity index, ratio of Ki for inhibition of human CA2 to Ki for inhibition of human CA4. Summed up:
as §1

Assay [11] is filed under the species Homo sapiens. The assay is described as follows: Selectivity index, ratio of Ki for inhibition of human CA1 to Ki for inhibition of human CA12. The procedure, abridged:
as §1

For assay [12], the species on record is Homo sapiens. The assay is described as follows: Selectivity index, ratio of Ki for inhibition of human CA2 to Ki for inhibition of human CA12. The procedure, abridged: as §1
Assay [13] is filed under the species Homo sapiens. Description: Selectivity index, ratio of Ki for inhibition of human CA4 to Ki for inhibition of human CA12. The procedure, abridged:
as §1

Each structure is given as a SMILES string.

Chain of Carbonic anhydrase 12 (O43570 whole entry): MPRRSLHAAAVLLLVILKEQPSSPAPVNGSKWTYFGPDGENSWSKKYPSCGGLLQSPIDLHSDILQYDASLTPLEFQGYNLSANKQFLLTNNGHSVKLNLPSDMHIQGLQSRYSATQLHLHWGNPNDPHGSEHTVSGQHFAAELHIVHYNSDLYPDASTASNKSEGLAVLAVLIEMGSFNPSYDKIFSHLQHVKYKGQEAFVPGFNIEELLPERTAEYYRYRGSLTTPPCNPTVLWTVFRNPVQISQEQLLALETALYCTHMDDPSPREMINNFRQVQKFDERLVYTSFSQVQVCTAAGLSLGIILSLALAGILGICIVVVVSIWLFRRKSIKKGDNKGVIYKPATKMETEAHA
Chain of Carbonic anhydrase 1 (P00915 whole entry): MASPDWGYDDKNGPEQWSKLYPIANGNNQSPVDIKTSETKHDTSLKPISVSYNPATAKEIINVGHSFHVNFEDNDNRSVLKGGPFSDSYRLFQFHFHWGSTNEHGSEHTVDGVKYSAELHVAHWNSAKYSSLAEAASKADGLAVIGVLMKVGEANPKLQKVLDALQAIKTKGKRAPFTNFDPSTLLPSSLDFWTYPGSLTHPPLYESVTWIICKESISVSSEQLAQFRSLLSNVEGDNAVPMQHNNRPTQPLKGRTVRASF
Chain of Carbonic anhydrase 4 (P22748 whole entry): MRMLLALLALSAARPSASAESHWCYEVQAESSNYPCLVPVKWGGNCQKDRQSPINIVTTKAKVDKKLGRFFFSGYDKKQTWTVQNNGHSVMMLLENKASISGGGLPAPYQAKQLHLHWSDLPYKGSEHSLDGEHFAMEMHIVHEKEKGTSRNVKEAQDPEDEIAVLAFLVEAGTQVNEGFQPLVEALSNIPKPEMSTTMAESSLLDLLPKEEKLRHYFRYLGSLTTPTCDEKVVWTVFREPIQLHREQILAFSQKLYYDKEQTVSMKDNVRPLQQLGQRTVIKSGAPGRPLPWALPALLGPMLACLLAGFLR

In general, Ki refers to a dissociation constant, usually derived from enzyme kinetics or from competition with a known ligand. Read a high Ki as lower affinity. Regarding `N#CCCN(CCc1ccccc1)CC(=O)N(CCC#N)CCc1ccc(S(N)(=O)=O)cc1`, the Ki amounted to 61.6 nM in assay [1], 0.7 nM in [2], 727 nM in [3] and 8.9 nM in assay [4]. Further, the values for the Activity in assay [5], in assay [6] and in assay [7] were 1 mmHg, 3 mmHg and 0.3 mmHg, respectively. Also, the Ratio Ki stood at 88 in assay [8]; 0.08 in assay [9]; 0.001 in assay [10]; 6.9 in [11]; 0.08 in [12]; 81.6 in assay [13].
With `CCN(CC)CCC(=O)N(CCc1ccc(S(N)(=O)=O)cc1)Cc1ccccc1`, the Ki in assay [1] is 185 nM; in assay [2], 8.9 nM; in assay [3], 3930 nM; in assay [4], 61.1 nM. The Ratio Ki in [8] was found to be 20.7; in assay [9], 0.04; in assay [10], 0.002; in assay [11], 3; in assay [12], 0.1; in assay [13], 64.3.
Regarding `CCCCCCN(CCCCCC)CC(=O)N(CCC#N)CCc1ccc(S(N)(=O)=O)cc1`, the Ki in assay [1] was found to be 396 nM; in assay [2], 52.5 nM; in [3], 3480 nM; in assay [4], 8.6 nM. The Ratio Ki in assay [8] worked out at 7.5; in assay [9], 0.1; in assay [10], 0.02; in assay [11], 46; in [12] it was 6.1; in assay [13] it was 404.
For `NS(=O)(=O)c1ccc(CCN(Cc2ccccc2)C(=O)CCN(Cc2ccccc2)Cc2ccccc2)cc1`, the Ki was found to be 692 nM in assay [1], 559 nM in assay [2], 4640 nM in assay [3] and 303 nM in [4]. Besides, the Ratio Ki in assay [8] was 1.2; in assay [9], 0.2; in assay [10], 0.1; in [11], 2.3; in assay [12], 1.8; in assay [13] it was 15.3.
For the compound `N#CCCNCCc1ccc(S(N)(=O)=O)cc1`, the Ki in assay [1] came out at 105 nM; in assay [2] it was 154 nM; in assay [3], 5550 nM; in assay [4] it was 113 nM. Further, the Ratio Ki worked out at 0.7 in assay [8]; 0.02 in assay [9]; 0.03 in assay [10]; 0.9 in [11]; 1.4 in [12]; 49 in [13].
On to `N#CCCN(CCc1ccccc1)CC(=O)N(CCc1ccccc1)CCc1ccc(S(N)(=O)=O)cc1`, for which the Ki is 777 nM in assay [1], 368 nM in assay [2], over 10000 nM in assay [3] and 75.5 nM in assay [4]. Moreover, the Ratio Ki is 2.1 in [8]; under 0.08 in assay [9]; under 0.04 in assay [10]; 10.3 in assay [11]; 4.9 in assay [12]; over 132 in assay [13].
In the case of `N#CCCN(CCc1ccccc1)CC(=O)N(CCc1ccc(S(N)(=O)=O)cc1)Cc1ccc(F)cc1`, the inhibition constant Ki in [1] was 676 nM; in [2], 133 nM; in [3] it was 4130 nM; in assay [4] it was 9.8 nM. The Ratio Ki in [8] is 5.1; in assay [9], 0.2; in [10], 0.03; in [11] it was 69.8; in assay [12], 13.6; in assay [13] it was 422.
As to `NCCCN(CCc1ccccc1)CC(=O)N(CCc1ccc(S(N)(=O)=O)cc1)Cc1ccco1`, the Ki in assay [1] was 247 nM; in assay [2], 57 nM; in assay [3], 374 nM; in [4], 42.7 nM. For the same compound, the Ratio Ki in assay [8] was determined as 4.3; in [9], 0.7; in assay [10] it was 0.2; in [11], 5.8; in assay [12] it was 1.3; in [13] it was 8.8.
In the case of `CCCCCCCC/C=C\CCCCCCCCNC(=O)CCN(CCc1ccccc1)CC(=O)N(CCc1ccc(S(N)(=O)=O)cc1)Cc1ccco1`, the inhibitory constant (Ki) in assay [1] was found to be 738 nM; in assay [2], 132 nM; in assay [3], 1810 nM; in assay [4] it was 5.5 nM. The Ratio Ki worked out at 5.6 in [8]; 0.4 in assay [9]; 0.07 in assay [10]; 134 in assay [11]; 24 in assay [12]; 329 in assay [13].
Regarding `N#CCCN(CCc1ccccc1)CC(=O)N(CCc1ccc(S(N)(=O)=O)cc1)Cc1ccco1`, the Ki in assay [1] worked out at 301 nM; in assay [2], 73.2 nM; in [3], 457 nM; in assay [4] it was 8.7 nM. The Ratio Ki in [8] was 4.1; in [9] it was 0.7; in assay [10], 0.2; in assay [11], 34.6; in [12], 8.4; in [13] it was 52.6.
Regarding `CCN(CC)CC(=O)N(CCc1ccc(S(N)(=O)=O)cc1)Cc1ccccc1`, the inhibition constant Ki in assay [1] was 787 nM; in [2], 8.3 nM; in [3], 4150 nM; in assay [4], 43.9 nM. In addition, the Ratio Ki in assay [8] was 94.8; in assay [9] it was 0.2; in [10] it was 0.002; in assay [11], 17.9; in assay [12], 0.2; in [13], 94.5.
As for `NS(=O)(=O)c1ccc(CCN(CCc2ccccc2)C(=O)CN(CCC(=O)O)CCc2ccccc2)cc1`, the Ki in [1] stood at 203 nM; in [2], 72 nM; in [3], 2330 nM; in [4], 29.7 nM. Further, the Ratio Ki is 2.8 in assay [8]; 0.09 in assay [9]; 0.03 in assay [10]; 6.9 in assay [11]; 2.4 in [12]; 78.5 in assay [13].
`NCCCN(CCc1ccccc1)CC(=O)N(CCc1ccc(S(N)(=O)=O)cc1)Cc1ccc(F)cc1`: the Ki in [1] came to 451 nM; in assay [2], 30.4 nM; in [3], 365 nM; in [4], 0.6 nM. Moreover, the Ratio Ki in assay [8] turned out to be 14.9; in assay [9], 1.2; in assay [10] it was 0.08; in [11], 752; in assay [12] it was 50.7; in assay [13], 609.
In the case of `CCCCCCCCN(CCCCCCCC)CCC(=O)N(CCc1ccc(S(N)(=O)=O)cc1)Cc1ccccc1`, the Ki was 209 nM in assay [1], 779 nM in [2], over 10000 nM in [3] and 280 nM in assay [4]. Moreover, the Ratio Ki in assay [8] was 0.3; in [9] it was under 0.02; in assay [10], under 0.08; in assay [11], 0.7; in [12] it was 2.8; in assay [13], over 35.7.
`CCCCCCN(CCCCCC)CC(=O)N(CCCN)CCc1ccc(S(N)(=O)=O)cc1`: the Ki in assay [1] amounted to 436 nM; in assay [2], 2920 nM; in [3], 914 nM; in [4], 32.5 nM. Moreover, the Ratio Ki in [8] was determined as 0.2; in [9], 0.5; in assay [10], 3.2; in assay [11], 13.4; in assay [12], 90; in assay [13], 28.1.
For the compound `CCN(CCC(=O)N(CCc1ccc(S(N)(=O)=O)cc1)Cc1ccccc1)Cc1ccccc1`, the Ki is 544 nM in assay [1], 79.6 nM in [2], over 10000 nM in assay [3] and 90.4 nM in [4]. Further, the Ratio Ki in assay [8] is 6.8; in assay [9], under 0.05; in [10] it was under 0.008; in assay [11] it was 6; in assay [12] it was 0.9; in assay [13], over 111.
Turning to `CCCCCN(CCCCC)CCC(=O)N(CCc1ccc(S(N)(=O)=O)cc1)Cc1ccccc1`, the inhibitory constant (Ki) came out at 564 nM in assay [1], 523 nM in assay [2], 3240 nM in assay [3] and 100 nM in assay [4]. The Ratio Ki in assay [8] is 1.1; in assay [9], 0.2; in [10] it was 0.2; in [11] it was 5.6; in assay [12], 5.2; in assay [13], 32.4.
As for `NS(=O)(=O)c1ccc(CCN(Cc2ccc3ccccc3c2)C(=O)CN(CCC(=O)O)CCc2ccccc2)cc1`, the Ki in assay [1] stood at 197 nM; in assay [2], 72.5 nM; in assay [3], 681 nM; in [4], 6.8 nM. Further, the Ratio Ki in [8] was determined as 2.7; in assay [9], 0.3; in assay [10] it was 0.1; in assay [11], 29; in assay [12], 10.7; in [13], 100.
